Measured values taken from ChEMBL document CHEMBL1221232, “Synthesis and biological activity of 4''-O-acyl derivatives of 14- and 15-membered macrolides linked to omega-quinolone-carboxylic unit” (Bioorg Med Chem, 2010).
In brackets after ≈: the same amount, converted by molar mass.

Experiments:
Staphylococcus aureus [1] = assay: Antibacterial activity against erythromycin-sensitive Staphylococcus aureus ATCC 13709 by broth microdilution method; format: functional
In short: (§1)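 MIC by CLSI broth microdilution. Inocula from agar-grown cultures: chocolate agar for H. influenzae, Columbia agar with 5% sheep blood for M. catarrhalis, Mueller-Hinton agar for S. aureus. Read as minimum inhibitory concentration in µg/mL.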

Staphylococcus aureus [2] = assay: Antibacterial activity against efflux-mediated macrolide resistance Staphylococcus aureus PK1 by broth microdilution method; format: functional
In short: (§2)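 MIC by CLSI broth microdilution. Staphylococci were grown on Mueller-Hinton agar before testing. The MIC is the lowest concentration inhibiting growth.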

Streptococcus pneumoniae [3] = assay: Antibacterial activity against efflux-mediated macrolide resistance Streptococcus pneumoniae Ci137 by broth microdilution method; format: functional
In short: (§3)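 MIC by CLSI broth microdilution, except that the streptococcal medium used 5% horse serum in place of lysed blood. Streptococcal inocula came from Columbia agar with 5% sheep blood. The MIC is the lowest concentration inhibiting growth.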

Streptococcus pyogenes [4] = assay: Antibacterial activity against efflux-mediated macrolide resistance Streptococcus pyogenes 2 by broth microdilution method; format: functional; in short: as §3
Staphylococcus aureus [5] = assay: Antibacterial activity against macrolide, licosamide and streptogramin inducible-resistance Staphylococcus aureus 90256 by broth microdilution method; format: functional; in short: as §2
Streptococcus pneumoniae [6] = assay: Antibacterial activity against inducible resistance to macrolide and constitutive resistance to lincosamide Streptococcus pneumoniae 134 GR M by broth microdilution method; format: functional; in short: as §3
Streptococcus pyogenes [7] = assay: Antibacterial activity against macrolide, licosamide and streptogramin inducible-resistance Streptococcus pyogenes 11 by broth microdilution method; format: functional; in short: as §3
Streptococcus pneumoniae [8] = assay: Antibacterial activity against constitutive MLS-resistance Streptococcus pneumoniae 58 by broth microdilution method; format: functional; in short: as §3
Streptococcus pyogenes [9] = assay: Antibacterial activity against constitutive MLS resistance Streptococcus pyogenes 166 GR-Micro by broth microdilution method; format: functional; in short: as §3
Haemophilus influenzae = assay: Antibacterial activity against Haemophilus influenzae ATCC 49247 by broth microdilution method; format: functional; in short: as §1
Moraxella catarrhalis = assay: Antibacterial activity against Moraxella catarrhalis ATCC 23246 by broth microdilution method; format: functional; in short: as §1
Rattus norvegicus [10] = assay: Clearance in Sprague-Dawley rat blood as % of liver blood flow at 30 mg/kg, po and 5 mg/kg, iv; format: ADME, organism-based; settings: in vivo
In short: (§4)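 Po/iv crossover study in male Sprague-Dawley rats. Target doses were 30 mg/kg po (fasted) and 5 mg/kg iv (fed). Compound was given as a solution in 1.0% DMSO and 20% (w/v) Encapsin, in saline for iv or water for po, pH 3.5–4.0. Blood was sampled at several timepoints up to 1800 min and hemolyzed 1:1 with water.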

[11] = Volume of distribution at steady state in Sprague-Dawley rat blood at 30 mg/kg, po and 5 mg/kg, iv; format: ADME, organism-based; settings: whole blood, read-out: Vdss; in short: as §4
[12] = Oral bioavailability in Sprague-Dawley rat blood at 30 mg/kg; format: ADME, organism-based; settings: whole blood; in short: as §4
Rattus norvegicus [13] = assay: Liver blood flow in Sprague-Dawley rat blood at 30 mg/kg, po and 5 mg/kg, iv; format: ADME, organism-based; settings: in vivo; in short: as §4

Structure (SMILES)	MIC (Staphylococcus aureus [1]) [µg/mL]	MIC (Staphylococcus aureus [2]) [µg/mL]	MIC (Streptococcus pneumoniae [3]) [µg/mL]	MIC (Streptococcus pyogenes [4]) [µg/mL]	MIC (Staphylococcus aureus [5]) [µg/mL]	MIC (Streptococcus pneumoniae [6]) [µg/mL]	MIC (Streptococcus pyogenes [7]) [µg/mL]	MIC (Streptococcus pneumoniae [8]) [µg/mL]	MIC (Streptococcus pyogenes [9]) [µg/mL]	MIC (Haemophilus influenzae) [µg/mL]	MIC50 (Haemophilus influenzae) [µg/mL]	MIC90 (Haemophilus influenzae) [µg/mL]	MIC (Moraxella catarrhalis) [µg/mL]	Fraction of Liver Blood Flow (Rattus norvegicus [10]) [%]	Vd [11] [L/kg]	bioavailability [12] [%]	LBF (Rattus norvegicus [13]) [%]
CC[C@H]1OC(=O)[C@H](C)[C@@H](O[C@H]2C[C@@](C)(OC)[C@@H](OC(=O)CCOCCOCCCc3ccc4c(c3)c(=O)c(C(=O)O)cn4CC)[C@H](C)O2)[C@H](C)[C@@H](O[C@@H]2O[C@H](C)C[C@H](N(C)C)[C@H]2O)[C@](C)(O)C[C@@H](C)CN(C)[C@H](C)[C@@H](O)[C@]1(C)O	≤ 0.125	0.25 (≈ 0.223 µM)	≤ 0.125	≤ 0.125	0.25 (≈ 0.223 µM)	0.25 (≈ 0.223 µM)	≤ 0.125	≤ 0.125	≤ 0.125	1 (≈ 0.891 µM)	1 (≈ 0.891 µM)	2 (≈ 1.78 µM)	≤ 0.125	35	10.4	22	–
CC[C@H]1OC(=O)[C@H](C)[C@@H](O[C@H]2C[C@@](C)(OC)[C@@H](OC(=O)CCOCCOCCCc3ccc4c(c3)c(=O)c(C(=O)O)cn4C3CC3)[C@H](C)O2)[C@H](C)[C@@H](O[C@@H]2O[C@H](C)C[C@H](N(C)C)[C@H]2O)[C@](C)(O)C[C@@H](C)CN(C)[C@H](C)[C@@H](O)[C@]1(C)O	≤ 0.125	≤ 0.125	≤ 0.125	≤ 0.125	≤ 0.125	0.25 (≈ 0.22 µM)	≤ 0.125	≤ 0.125	0.5 (≈ 0.441 µM)	2 (≈ 1.76 µM)	1 (≈ 0.882 µM)	2 (≈ 1.76 µM)	0.5 (≈ 0.441 µM)	–	10.5	16	43
CCCn1cc(C(=O)O)c(=O)c2cc(CCCOCCOCCC(=O)O[C@H]3[C@H](C)O[C@@H](O[C@H]4[C@H](C)[C@@H](O[C@@H]5O[C@H](C)C[C@H](N(C)C)[C@H]5O)[C@](C)(O)C[C@@H](C)CN(C)[C@H](C)[C@@H](O)[C@](C)(O)[C@@H](CC)OC(=O)[C@@H]4C)C[C@@]3(C)OC)ccc21	≤ 0.125	≤ 0.125	≤ 0.125	≤ 0.125	≤ 0.125	≤ 0.125	≤ 0.125	≤ 0.125	0.25 (≈ 0.22 µM)	1 (≈ 0.88 µM)	1 (≈ 0.88 µM)	2 (≈ 1.76 µM)	0.5 (≈ 0.44 µM)	–	–	–	–
CC[C@H]1OC(=O)[C@H](C)[C@@H](O[C@@H]2O[C@@H](C)C[C@](C)(OC)[C@H]2OC(=O)CCOCCOCCCc2ccc3c(c2)c(=O)c(C(=O)O)cn3CC)[C@H](C)[C@@H](O[C@@H]2O[C@H](C)C[C@H](N(C)C)[C@H]2O)[C@](C)(OC)C[C@@H](C)C(=O)[C@H](C)[C@H]2N(C)C(=O)O[C@]12C	≤ 0.125	0.5 (≈ 0.431 µM)	≤ 0.125	≤ 0.125	0.25 (≈ 0.215 µM)	≤ 0.125	≤ 0.125	≤ 0.125	≤ 0.125	1 (≈ 0.862 µM)	–	–	≤ 0.125	–	–	–	–
CC[C@H]1OC(=O)[C@H](C)[C@@H](O[C@@H]2O[C@@H](C)C[C@](C)(OC)[C@H]2OC(=O)CCOCCOCCCc2ccc3c(c2)c(=O)c(C(=O)O)cn3CC)[C@H](C)[C@@H](O[C@@H]2O[C@H](C)C[C@H](N(C)C)[C@H]2O)[C@](C)(O)C[C@@H](C)/C(=N\OCOCCOC)[C@H](C)[C@@H](O)[C@]1(C)O	0.5 (≈ 0.413 µM)	1 (≈ 0.826 µM)	≤ 0.125	≤ 0.125	8 (≈ 6.61 µM)	0.5 (≈ 0.413 µM)	≤ 0.125	1 (≈ 0.826 µM)	1 (≈ 0.826 µM)	4 (≈ 3.3 µM)	–	–	1 (≈ 0.826 µM)	–	–	–	–
CC[C@H]1OC(=O)[C@H](C)[C@@H](O[C@@H]2O[C@@H](C)C[C@](C)(OC)[C@H]2OC(=O)CCOCCOCCCc2ccc3c(c2)c(=O)c(C(=O)O)cn3CC)[C@H](C)[C@@H](O[C@@H]2O[C@H](C)C[C@H](N(C)C)[C@H]2O)[C@](C)(OC)C[C@@H](C)C(=O)[C@H](C)[C@H]2NC(=O)O[C@@]21C	≤ 0.125	≤ 0.125	≤ 0.125	≤ 0.125	≤ 0.125	≤ 0.125	≤ 0.125	≤ 0.125	≤ 0.125	1 (≈ 0.872 µM)	2 (≈ 1.74 µM)	4 (≈ 3.49 µM)	1 (≈ 0.872 µM)	–	–	–	–
CC[C@H]1OC(=O)[C@H](C)[C@@H](O[C@H]2C[C@@](C)(OC)[C@@H](O)[C@H](C)O2)[C@H](C)[C@@H](O[C@@H]2O[C@H](C)C[C@H](N(C)C)[C@H]2O)[C@](C)(O)C[C@@H](C)CN(C)[C@H](C)[C@@H](O)[C@]1(C)O [AZITHROMYCIN]	0.5 (≈ 0.668 µM)	> 64	8 (≈ 10.7 µM)	8 (≈ 10.7 µM)	> 64	> 64	> 64	> 64	> 64	1 (≈ 1.34 µM)	1 (≈ 1.34 µM)	2 (≈ 2.67 µM)	≤ 0.125	–	–	–	–
CC[C@H]1OC(=O)[C@H](C)C(=O)[C@H](C)[C@@H](O[C@@H]2O[C@H](C)C[C@H](N(C)C)[C@H]2O)[C@](C)(OC)C[C@@H](C)C(=O)[C@H](C)[C@H]2N(CCCCn3cnc(-c4cccnc4)c3)C(=O)O[C@]12C [TELITHROMYCIN]	≤ 0.125	≤ 0.125	0.25 (≈ 0.308 µM)	0.5 (≈ 0.616 µM)	≤ 0.125	0.25 (≈ 0.308 µM)	≤ 0.125	0.25 (≈ 0.308 µM)	16 (≈ 19.7 µM)	2 (≈ 2.46 µM)	–	–	≤ 0.125	–	–	–	–
